The values below come from ChEMBL document CHEMBL1134329, “Dopamine D(3) receptor antagonists. 1. Synthesis and structure-activity relationships of 5,6-dimethoxy-N-alkyl- and N-alkylaryl-substituted 2-aminoindans” (J Med Chem, 2001).

Assay [1] is filed under the species Rattus norvegicus. The assay is described as follows: In vitro stability in rat hepatocytes relative to that of PNU-93385. Format: functional. The following applies: Hepatocyte. The method, boiled down:
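Compound incubated alongside reference PNU-93385. Metabolism followed by HPLC with UV detection. Intrinsic clearance is expressed relative to the reference to give relative metabolic stability.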

Assay [2] deals with D(3) dopamine receptor (Rattus norvegicus) (UniProt P19020). The assay is described as follows: Inhibition of [3H]spiperone at D3 dopamine receptors on CHO cell membranes; 1000 nM. Format: cell-based. Put shortly: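 Cloned rat D3 receptor in stably transfected CHO cell membranes, filtration assay with [3H]spiperone (0.3 nM). Single concentration of 1000 nM in duplicate, given as mean % inhibition. Buffer 20 mM HEPES, 10 mM MgSO4, 150 mM NaCl, 1 mM EDTA pH 7.4, 1 h at room temperature. 3 µM haloperidol for nonspecific binding.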
D(3) dopamine receptor (Rattus norvegicus), sequence (P19020 whole entry): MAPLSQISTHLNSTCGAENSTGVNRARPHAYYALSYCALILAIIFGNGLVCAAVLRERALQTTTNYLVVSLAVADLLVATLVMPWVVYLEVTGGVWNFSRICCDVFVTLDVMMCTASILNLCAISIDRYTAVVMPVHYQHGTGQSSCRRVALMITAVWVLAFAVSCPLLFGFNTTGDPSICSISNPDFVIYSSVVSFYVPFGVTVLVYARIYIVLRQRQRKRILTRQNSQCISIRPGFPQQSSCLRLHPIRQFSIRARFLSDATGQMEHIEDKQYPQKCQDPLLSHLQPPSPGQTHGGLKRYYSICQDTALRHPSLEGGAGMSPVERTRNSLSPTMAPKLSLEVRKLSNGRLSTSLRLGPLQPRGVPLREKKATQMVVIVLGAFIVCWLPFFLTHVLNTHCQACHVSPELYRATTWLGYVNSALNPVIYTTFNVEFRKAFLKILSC

For assay [3], the target named is D(2) dopamine receptor (Rattus norvegicus) (UniProt P61169). In words: Inhibition of [3H]-PNU-86170 binding at D2 dopamine receptors on CHO cell membranes; 1000 nM. The format is cell-based. Put shortly: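 Single-point screen at 1000 nM in duplicate, reported as mean % inhibition. Rat D2 receptor stably expressed in CHO cell membranes, labelled with [3H]-PNU-86170 (2 nM). Buffer 20 mM HEPES/10 mM MgSO4 pH 7.4, 1 h at room temperature. Nonspecific binding defined by 3 µM haloperidol.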
D(2) dopamine receptor (Rattus norvegicus), sequence (P61169 whole entry): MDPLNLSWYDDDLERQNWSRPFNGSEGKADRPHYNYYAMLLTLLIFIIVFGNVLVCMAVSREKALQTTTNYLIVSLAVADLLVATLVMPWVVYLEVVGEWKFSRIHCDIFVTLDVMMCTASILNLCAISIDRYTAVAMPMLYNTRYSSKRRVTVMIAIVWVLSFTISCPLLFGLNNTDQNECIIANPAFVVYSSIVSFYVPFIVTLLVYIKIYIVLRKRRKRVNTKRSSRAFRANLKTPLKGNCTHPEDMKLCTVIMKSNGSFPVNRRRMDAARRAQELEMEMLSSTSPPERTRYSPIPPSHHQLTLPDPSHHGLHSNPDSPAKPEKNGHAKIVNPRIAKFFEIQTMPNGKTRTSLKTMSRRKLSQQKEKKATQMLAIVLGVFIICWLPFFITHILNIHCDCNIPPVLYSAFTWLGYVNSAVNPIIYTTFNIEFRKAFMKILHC

A further assay addresses D(2) dopamine receptor (Rattus norvegicus, UniProt P61169). The assay is described as follows: Affinity at D2 dopamine receptor on CHO cell membranes by [3H]PNU-86170 displacement. The method, boiled down:
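Cloned rat D2 receptor stably expressed in CHO cells; membranes from cell pellets disrupted in ice-cold 50 mM Tris/5 mM EDTA/5 mM EGTA pH 7.4 with graded centrifugation. [3H]-PNU-86170 (2 nM) competition, 11 concentrations in duplicate, 20 mM HEPES/10 mM MgSO4 pH 7.4, 1 h room temperature. Haloperidol 3 µM defines nonspecific binding. Filtration or SPA read-out; one-site fit IC50, Ki by Cheng-Prusoff.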

Another assay has as its target D(3) dopamine receptor (Rattus norvegicus, UniProt P19020). The assay is described as follows: Affinity at rat D3 dopamine receptor on CHO cell membranes by [3H]spiperone displacement.
In assay [4] the target is T1, 5-hydroxytryptamine receptor 1A (Rattus norvegicus, UniProt P19327).
T1 sequence (P19327 whole entry): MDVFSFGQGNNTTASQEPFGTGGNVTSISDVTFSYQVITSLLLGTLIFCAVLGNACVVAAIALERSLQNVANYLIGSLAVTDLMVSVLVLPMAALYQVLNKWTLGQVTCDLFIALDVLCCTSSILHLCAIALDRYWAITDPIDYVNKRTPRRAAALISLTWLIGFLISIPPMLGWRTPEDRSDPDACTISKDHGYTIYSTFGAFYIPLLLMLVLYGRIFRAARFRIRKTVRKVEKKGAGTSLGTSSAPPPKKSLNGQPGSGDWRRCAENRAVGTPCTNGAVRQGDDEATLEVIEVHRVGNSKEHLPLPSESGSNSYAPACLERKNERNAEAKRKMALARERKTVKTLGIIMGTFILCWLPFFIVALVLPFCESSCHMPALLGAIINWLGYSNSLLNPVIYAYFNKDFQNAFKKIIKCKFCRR
The assay is described as follows: Binding affinity towards 5-hydroxytryptamine 1A receptor. The method, boiled down:
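Competition binding with [3H]-8-OH-DPAT at 5-HT1A sites in CHO cells expressing the cloned receptor. Affinity is given as Ki (nM) with SD or 95% CI. Compounds were first screened at 1 µmol/L in a monoaminergic/opioid/adrenergic receptor profile binding assay.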

In assay [5] the test system is Rattus norvegicus. The assay is described as follows: Inhibition of (+)-MK-801-induced hyperactivity in rats following 30 umol/kg i.p. Format: functional. More on the design: scale not given: the % may be the effect or the level left. The method, boiled down:
(§1)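 Rats given (+)-MK-801 0.2 mg/kg sc plus test compound ip, 10-200 µmol/kg, in vehicle of 0.9% NaCl in 0.25% methylcellulose. Locomotor activity expressed as % of vehicle control ±SEM, 8-26 animals per group.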

Assay [6] relates to Rattus norvegicus. In words: Inhibition of (+)-MK-801-induced hyperactivity in rats following 200 umol/kg i.p. The format is functional. On the set-up: scale not given: the % may be the effect or the level left. The method, boiled down:
as §1

Assay [7] relates to Rattus norvegicus. The assay is described as follows: Inhibition of (+)-MK-801-induced hyperactivity in rats following 10 uM/kg i.p. Format: functional. More on the design: scale not given: the % may be the effect or the level left. Put shortly: as §1
In assay [8] the test system is Rattus norvegicus. In words: Inhibition of (+)-MK-801-induced hyperactivity in rats following 100 umol/kg i.p. The format is functional. On the set-up: scale not given: the % may be the effect or the level left. Put shortly:
as §1

D(3) dopamine receptor, sequence (P19020 whole entry): as the sequence (P19020 whole entry) above
D(2) dopamine receptor, sequence (P61169 whole entry): as the sequence (P61169 whole entry) above

As for `COc1cc2c(cc1OC)CC(N1CCOCC1)C2`, the Stability in the assay filed under Rattus norvegicus [1] is 41%. Further, the inhibition is -2% in assay [2] and 10% in [3].
In the case of `CCCN(CC1CC1)C1Cc2cc(OC)c(OC)cc2C1`, the Stability in the assay listed under Rattus norvegicus [1] was found to be 23%.
Turning to `CCCN(C(C)CC)C1Cc2cc(OC)c(OC)cc2C1` (configuration not stated), the figures for the inhibition in assay [2] and in assay [3] were 16% and 2%, respectively.
As to `CCCN(CCC)C1Cc2ccc(O)cc2C1` (configuration not stated), the Ki on D(2) dopamine receptor was 53 nM; on D(3) dopamine receptor, 14 nM; in assay [4] it was above 3000 nM.
With `CCCN(CCCc1ccccc1)C1Cc2cc(OC)c(OC)cc2C1`, the Ki on D(2) dopamine receptor was determined as 155 nM; at D(3) dopamine receptor it was 23 nM. Besides, the Stability in the assay filed under Rattus norvegicus [1] came to 67%.
On to `CCCN(CCc1ccc(OC)c(OC)c1)C1Cc2cc(OC)c(OC)cc2C1`, for which the Ki at D(2) dopamine receptor worked out at 66 nM; at D(3) dopamine receptor it was 29 nM.
As to `COc1cc2c(cc1OC)CC(N(C)C)C2`, the Stability in the assay listed under Rattus norvegicus [1] was 59%. The inhibition was 26% in assay [2] and 19% in [3].
`C=CCN(CC=C)C1Cc2cc(OC)c(OC)cc2C1` returned a Stability in the assay filed under Rattus norvegicus [1] of 13%. Also, the figures for the inhibition in [2] and in [3] were 12% and 19%, respectively.
Take `CCCNC1Cc2cc(OC)c(OC)cc2C1`: the inhibition in [2] turned out to be 17%; in assay [3] it was 19%.
For `CCN(CC)C1Cc2cc(OC)c(OC)cc2C1`, in that order: 20% and 9%.
For the compound `COc1cc2c(cc1OC)CC(N(CC1CC1)CC1CC1)C2`, the Stability in the assay listed under Rattus norvegicus [1] is 22%. In addition, the inhibition in assay [2] was determined as 0%; in assay [3], 15%.
Regarding `COc1cc2c(cc1OC)CC(N1CCCC1)C2`, the figures for the inhibition in assay [2] and in assay [3] were 4% and 13%, respectively.
Turning to `CCCN(CCc1cccc(F)c1)C1Cc2cc(OC)c(OC)cc2C1`, the Ki is 125 nM on D(2) dopamine receptor and 30 nM at D(3) dopamine receptor.
Regarding `CCCN(CCC)C1Cc2cccc(O)c2C1` (configuration not stated), the results for the Ki (on D(2) dopamine receptor; on D(3) dopamine receptor; in [4]) were 5.2 nM, 42 nM and 19.5 nM, respectively.
For `CCCN(CCc1cccs1)C1Cc2cc(OC)c(OC)cc2C1`, the Stability in the assay listed under Rattus norvegicus [1] is 26%. The Ki on D(3) dopamine receptor came out at 78 nM. Moreover, the inhibition in assay [3] amounted to 86%.
The corresponding values for `CCCCN(CCCC)C1Cc2cc(OC)c(OC)cc2C1` are 13%, 180 nM and 22%.
`CCCN1CC[C@H]2c3c(cccc3C(N)=O)CC[C@H]21`: the Stability in the assay filed under Rattus norvegicus [1] is 100%.
Turning to `COc1cc2c(cc1OC)CC(N(CCCF)CCCF)C2`, the Stability in the assay filed under Rattus norvegicus [1] stood at 8%. Moreover, the inhibition in assay [2] is 3%.
Regarding `CCCN(CCC)C1Cc2cc(OC)c(OC)cc2C1` [PNU-99194A], the results for the Ki on D(2) dopamine receptor and at D(3) dopamine receptor were 992 nM and 31 nM, respectively. The compound also returned a Stability in the assay listed under Rattus norvegicus [1] of 38%. Further, the Control is given as 447% with Rattus norvegicus [5], 143% in the assay with Rattus norvegicus [6], 583% in the assay on Rattus norvegicus [7] and 391% in the assay with Rattus norvegicus [8].
Turning to `CCCN(CCC)C1Cc2cccc(OC)c2C1` (configuration not stated), the Ki at D(2) dopamine receptor was determined as 4.2 nM; at D(3) dopamine receptor, 45 nM; in [4], 5.1 nM.
As for `CCCN(CCc1csc(N)n1)C1Cc2cc(OC)c(OC)cc2C1`, the Ki is 265 nM at D(2) dopamine receptor and 136 nM at D(3) dopamine receptor.
For `CCCN(CCc1ccc(C(N)=O)cc1)C1Cc2cc(OC)c(OC)cc2C1`, in that order: 123 nM and 42 nM.
With `CCCN(Cc1cccs1)C1Cc2cc(OC)c(OC)cc2C1`, in the assay listed under Rattus norvegicus [1], the Stability stood at 35%. The inhibition came out at 35% in [2] and 20% in assay [3].
In the case of `CCCN(CCc1ccc(OC)cc1)C1Cc2cc(OC)c(OC)cc2C1`, the Ki on D(2) dopamine receptor amounted to 163 nM; at D(3) dopamine receptor, 39 nM. The compound also returned a Stability in the assay filed under Rattus norvegicus [1] of 53%.
For `CCCN(CC)C1Cc2cc(OC)c(OC)cc2C1`, in that order: 374 nM, 65 nM and 42%.
For `CCC(C)NC1Cc2cc(OC)c(OC)cc2C1` (configuration not stated), the results for the inhibition in assay [2] and in assay [3] were 0% and 4%, respectively.
Take `CCCN(CCc1cccnc1)C1Cc2cc(OC)c(OC)cc2C1`: the results for the Ki at D(2) dopamine receptor and on D(3) dopamine receptor were 286 nM and 134 nM, respectively.
With `CCCN(CCCF)C1Cc2cc(OC)c(OC)cc2C1`, the Ki at D(2) dopamine receptor was found to be 1840 nM; on D(3) dopamine receptor it was 342 nM. This compound also displayed a Stability in the assay listed under Rattus norvegicus [1] of 9%.
The corresponding values for `CCCN(CCc1ccsc1)C1Cc2cc(OC)c(OC)cc2C1` are 61 nM, 14 nM and 14%.
Regarding `CCC(CC)NC1Cc2cc(OC)c(OC)cc2C1`, the inhibition in assay [2] and in [3] was 0% in each case.
Regarding `COc1cc2c(cc1OC)CC(N)C2`, the inhibition came out at 0% in [2] and 2% in assay [3].
As for `CCCN(CCc1cccc(N)c1)C1Cc2cc(OC)c(OC)cc2C1`, the Ki on D(2) dopamine receptor is 162 nM; at D(3) dopamine receptor, 45 nM.
With `CCCN(CCc1ccccc1)C1Cc2cc(OC)c(OC)cc2C1`, the Ki on D(2) dopamine receptor turned out to be 27 nM; at D(3) dopamine receptor, 32 nM. In addition, the Stability in the assay filed under Rattus norvegicus [1] turned out to be 12%.
For `CCCN(Cc1ccsc1)C1Cc2cc(OC)c(OC)cc2C1`, in that order: 1240 nM, 374 nM and 15%.
In the assay listed under Rattus norvegicus [1], `COc1cc2c(cc1OC)CC(N1CCCCCC1)C2` registered a Stability of 32%. Moreover, the inhibition in assay [2] turned out to be 3%; in [3] it was 2%.
As to `CCCN(CCc1ccc(Br)cc1)C1Cc2cc(OC)c(OC)cc2C1`, the Ki on D(2) dopamine receptor was 97 nM; on D(3) dopamine receptor, 22 nM.
The corresponding values for `CCCN(CCc1ccc(C(F)(F)F)cc1)C1Cc2cc(OC)c(OC)cc2C1` are 310 nM and 34 nM.
For `CCCN(CCC)C1Cc2ccc(OC)cc2C1` (configuration not stated), in that order: 263 nM and 84 nM.
